# From PubChem BioAssay
# CHOP UPR activ: activators of apoptotic arm of unfolded protein response (CHOP); activation, % at 10 µM; CHO-CHOP luciferase reporter, UPR activation, luminescence; percent of tunicamycin response over DMSO baseline; 0.34% of 330,000 active;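 active = at 10 µM dose, activation of 40% or more, normalized to positive control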
#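 Assay system: CHO-CHOP cells, stable luciferase reporter of PERK-eIF2a-CHOP signalling / Buffer or medium: F12 plus 10% serum / Compound dosing: one dose, 10 µM in 0.5% DMSO / Times: 6 h compound treatment, 37 °C / Technique: luciferase luminescence / Read-out: % reporter activation, DMSO baseline versus tunicamycin full activation / Benchmarks: tunicamycin and DMSO controls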
# Beta cell apopt: blocks beta cell apoptosis | INS-1E cytokine-induced death, ATP luminescence, 48 h; percent of positive-control rescue, neutral wells zero | protection from apoptosis, % (no concentration beside the values) | 0.8% of 300,000 active;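 active = Every replicate reaches about 75%, or at least half do and their mean reaches it too, limit read from the data; inconclusive = At least half of replicates reach the limit but their mean does not; inactive = Under half of replicates reach the limit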;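 note: higher means more ATP so stronger rescue from cytokine killing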
# XBP1 UPR activ: adaptive UPR (XBP1) activation | 0.33% of 330,000 active | AID 463104 | CHO-XBP1 luciferase reporter, IRE1-XBP1 UPR activation, luminescence; percent of tunicamycin response, DMSO as zero | activation, % at 20 µM;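 active = versus positive control, 20 µM dose yields 30% or more activation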
#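 Signal: luciferase luminescence; Assay system: CHO-XBP1 luciferase reporter cells; Amount: one thousand reporter cells per well; Dosing: 20 µM single concentration, DMSO 1%; Benchmarks: high control tunicamycin 10 µg/mL final, low control DMSO vehicle only; Schedule: 6 h compound exposure at 37 °C, 5% CO2; Evaluation: percent activation relative to tunicamycin reference.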
# Mdm2-MdmX inh: disrupts the human Mdm2-MdmX interaction; SaOS-2 split-luciferase Mdm2/MdmX complementation, luminescence; 3% of 330,000 active; O15151+Q00987; inhibition, % at 8 µM;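 active = inhibition of at least 50% at 8 µM in the primary screen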
# CSC inhib: cancer stem cell inhibition | inhibition, % at 7.5 µM | cancer stem cell-like cells viability, luminescence | AID 2717 | 1.1% of 300,000 active; in the data active = inhibition above about 75%; inconclusive = no clear call, values can overlap the other calls; tested in HMLE shEcad cells
# SKKanGAS inh: inhibitors of SKKanGAS S. pyogenes growth in kanamycin (SK-promoter or general growth effect); BacTiter-Glo, 6 h; inhibition, % at 7.5 µM; 1.3% of 300,000 active;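 active = mean replicate score, as percent of positive control median, at least 50; inconclusive = mean below 50 but one replicate at or above 50; inactive = mean and every replicate below 50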;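 note: strain carries kanamycin resistance gene driven by streptokinase promoter and grows in 40 µg/ml kanamycin; loss of luminescence reflects streptokinase promoter inhibition or plain growth inhibition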
# Mdm2-MdmX conf: human Mdm2/MdmX binding inhibition, confirmed | AID 489028 | inhibition, % at 8 µM | shares compounds with Mdm2-MdmX inh | luminescent assay | 55% of 10,000 active; in the data active = inhibition above about 40%
# Full FLuc ctr: counter-screen for Mdm2/MdmX inhibitors: full-length luciferase. shares compounds with Mdm2-MdmX inh. SaOS-2 full-length luciferase counterscreen, luminescence. inhibition, % at 8 µM. 77% of 6,200 active. AID 504607;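 active = mean inhibition at 8 µM reaching about 37%, which flags the compound as non-specific, limit read from the data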;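 note: p53-null SaOS-2 cells with luciferase driven by a doxycycline-inducible promoter; compound on cells about two nights before reading with doxycycline added after day one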
# A number is an active result; . = inactive; ? = inconclusive; / = not tested or not shown. Most compounds without a hit are left out; they make up all but 4.8% or so of the library.
SMILES,CHOP UPR activ,Beta cell apopt,XBP1 UPR activ,Mdm2-MdmX inh,CSC inhib,SKKanGAS inh,Mdm2-MdmX conf,others
Cc1ccc(Nc2nc3nonc3[nH]c2=O)cc1Cl,.,.,.,76.0,.,106.1,80.1,Full FLuc ctr=72.0
C/C(=N\NC(=O)c1cc(-c2cccnc2)nc2ccccc12)c1ccccc1O,.,86,.,63,/,.,51,Full FLuc ctr=39
Cc1[nH]n(-c2ccc(Cl)cc2)c(=O)c1C=NC12CN3CN(CN(C3)C1)C2,.,.,.,.,.,.,/,
CCOc1ccc(CCNC(=O)COC(=O)COc2ccc(C#N)cc2)cc1OCC,.,.,.,.,/,/,/,
Cc1cccc(C(=O)OCC(=O)c2ccc3c(c2)OCO3)c1O,.,/,.,.,.,.,/,
Cc1ccc(/C=C2/NC(=O)N(Cc3ccccc3)C2=O)s1,.,.,.,.,.,.,/,
CCOC(=O)N1CCC(N(CCN(C)C)C(=S)Nc2cccc(Cl)c2)CC1,.,.,.,.,.,.,/,
CC(=O)C[C@@H](O)CC(=O)[C@@H]1OC(=O)CCCCCc2ccccc21,.,/,.,.,/,/,/,
O=C(CN1CCCCC1)Nc1ccc(NC(=O)c2ccc(Cl)cc2)cc1Cl,.,.,.,57.1,.,.,.,
COc1ccc(Cl)cc1NC(=O)CN(C)C(=O)Cc1n[nH]c(=O)c2ccccc12,.,.,.,.,.,.,/,
O=C(O)c1cc2ccccc2c(N=Nc2cccnc2)c1O,.,.,.,61,.,.,.,
CN(C)c1ccc(/C=N/Nc2nncc3ccccc23)cc1,/,.,/,/,.,.,/,
COc1cccc(C(=O)c2sc(NC(C)C)nc2N)c1,.,.,.,76,/,.,44,Full FLuc ctr=111
Oc1ccc(/C=N/Nc2nc(-c3cccnc3)nc3ccccc23)c(O)c1,.,.,.,.,.,.,/,
Cc1nc2ncccn2c1-c1csc(Nc2ccccc2)n1,.,.,.,62,.,.,.,
COc1ccc(CNC(=O)Cn2cnc3c(NCc4ccccc4)ncnc32)cc1,.,/,.,61.2,/,/,.,
c1ccc(CCNc2ccnc3cc4ccccc4cc23)cc1,/,/,/,/,/,.,/,
CN(C(=O)COC(=O)c1cccc(S(=O)(=O)N2CCCCC2)c1)C1CCS(=O)(=O)C1 (stereo not drawn),.,.,.,.,.,.,/,
O=C(COC(=O)c1c2c(nc3ccccc13)/C(=C/c1cccc([N+](=O)[O-])c1)CCC2)NC1CCS(=O)(=O)C1 (stereo not drawn),.,.,.,70.9,.,.,.,
CCCCCN(C(=O)CCC(=O)OCc1cc(C)ccc1C)c1c(N)n(CCCC)c(=O)[nH]c1=O,.,.,.,.,.,.,/,
COc1ccccc1NS(=O)(=O)c1cccc(C(=O)NCC(c2ccco2)N(C)C)c1 (stereo not drawn),.,.,.,.,.,.,/,
C[C@]12c3[nH]c4ccc(Cl)cc4c3CCN1C(=O)[C@@H](CC(=O)NCCC1=CCCCC1)C[C@@H]2C(=O)N1CCOCC1,.,/,.,.,/,/,/,
COc1ccc(C2c3ccc4ccccc4c3Oc3ncn(CCO)c(=N)c32)cc1 (stereo not drawn),.,.,.,97,.,.,51,Full FLuc ctr=76
CC(=O)Nc1cccc(C(=O)/C=C/c2ccc(F)cc2)c1,.,.,.,73,.,.,.,
COc1cccc(NC(=S)N2CCN(C)CC2)c1,.,/,.,.,.,.,/,
COc1ccc(C2CC(c3ccc(C)cc3)=NN2C(=O)CCC(=O)O)cc1OC (stereo not drawn),.,.,.,.,.,.,/,
O=c1[nH]c(SCc2cccc(Cl)c2)nc2ccccc12,.,.,.,.,.,/,/,
Cc1ccc(N=Nc2c(N)nn3c(N)c(C#N)c(C)nc23)cc1,.,.,.,61.4,.,.,59.1,Full FLuc ctr=48.5
O=C(O)CNS(=O)(=O)c1ccc2c(c1)Cc1cc(S(=O)(=O)NCC(=O)O)ccc1-2,.,.,.,.,.,.,/,
